In ChEMBL document CHEMBL3351840, “Lithocarpic Acids A-N, 3,4-seco-Cycloartane Derivatives from the Cupules of Lithocarpus polystachyus” (J Nat Prod, 2014):
Values after ≈ are worked out from the molar mass of the structure shown.

How the values were obtained:
[1] = molecular target: 11-beta-hydroxysteroid dehydrogenase 1 (Mus musculus) (UniProt P50172); test: Inhibition of mouse 11beta-HSD1 expressed in HEK293 cells assessed as [3H]cortisol at 10 uM by scintillation proximity assay; type: cell-based
11-beta-hydroxysteroid dehydrogenase 1 (Mus musculus), sequence (P50172 whole entry, looked up): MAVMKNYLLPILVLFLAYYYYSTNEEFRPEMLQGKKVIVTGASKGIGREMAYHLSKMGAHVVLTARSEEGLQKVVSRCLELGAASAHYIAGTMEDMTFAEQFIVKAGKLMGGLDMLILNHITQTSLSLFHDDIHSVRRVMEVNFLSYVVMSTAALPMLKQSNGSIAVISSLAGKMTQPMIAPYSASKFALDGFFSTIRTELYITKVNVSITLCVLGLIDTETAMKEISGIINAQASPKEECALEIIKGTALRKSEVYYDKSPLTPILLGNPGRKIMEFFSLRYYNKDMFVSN
Procedure, shortened: (§1)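 Single-concentration screen at 10 μM by scintillation proximity assay, read as % inhibition. Microsomes were incubated with NADPH and [3H]-cortisone. The [3H]-cortisol formed was captured by a monoclonal antibody on protein A-coated SPA beads. Glycyrrhetinic acid served as positive control.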

[2] = molecular target: T1, 11-beta-hydroxysteroid dehydrogenase 1 (Homo sapiens, UniProt P28845); test: Inhibition of human 11beta-HSD1 expressed in HEK293 cells assessed as [3H]cortisol at 10 uM by scintillation proximity assay; type: cell-based; procedure, shortened: as §1
Target sequence in this assay (P28845 whole entry, looked up): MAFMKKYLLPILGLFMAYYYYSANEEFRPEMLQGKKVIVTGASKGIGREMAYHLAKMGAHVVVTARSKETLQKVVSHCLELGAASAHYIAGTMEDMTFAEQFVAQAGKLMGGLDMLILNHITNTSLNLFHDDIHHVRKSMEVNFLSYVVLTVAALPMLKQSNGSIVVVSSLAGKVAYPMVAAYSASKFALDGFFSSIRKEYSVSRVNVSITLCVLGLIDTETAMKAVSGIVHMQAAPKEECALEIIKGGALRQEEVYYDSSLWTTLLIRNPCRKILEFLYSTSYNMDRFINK

Staphylococcus aureus = test: Antibacterial activity against Staphylococcus aureus ATCC 25923 after 18 hrs by microdilution method; type: functional; settings: ATCC 25923, 18 h
[3] = molecular target: T1, 11-beta-hydroxysteroid dehydrogenase 1; test: Inhibition of human 11beta-HSD1 expressed in HEK293 cells assessed as [3H]cortisol by scintillation proximity assay; type: cell-based
Procedure, shortened: (§2)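 IC50 by scintillation proximity assay. Enzyme source was microsomes from HEK293 cells stably transfected with human or murine 11β-HSD1. Microsomes were incubated with NADPH and [3H]-cortisone. Product [3H]-cortisol was captured by a monoclonal antibody coupled to protein A-coated SPA beads. Glycyrrhetinic acid served as positive control.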
Target sequence in this assay (P28845 whole entry): as the sequence (P28845 whole entry, looked up) above

Bacillus subtilis = test: Antibacterial activity against Bacillus subtilis ATCC 6633 after 18 hrs by microdilution method; type: functional; settings: ATCC 6633, 18 h
[4] = molecular target: 11-beta-hydroxysteroid dehydrogenase 1 (Mus musculus, UniProt P50172); test: Inhibition of mouse 11beta-HSD1 expressed in HEK293 cells assessed as [3H]cortisol by scintillation proximity assay; type: cell-based; procedure, shortened: as §2
11-beta-hydroxysteroid dehydrogenase 1 (Mus musculus, UniProt P50172), sequence (P50172 whole entry): as the sequence (P50172 whole entry, looked up) above

[5] = tested on: Staphylococcus epidermidis; test: Antibacterial activity against Staphylococcus epidermidis ATCC 12228 after 18 hrs by microdilution method; type: functional; settings: ATCC 12228, 18 h
Micrococcus luteus = test: Antibacterial activity against Micrococcus luteus ATCC 9341 after 18 hrs by microdilution method; type: functional; settings: ATCC 9341, 18 h

Structure (SMILES) | inhibition [1] [%] | inhibition [2] [%] | MIC (Staphylococcus aureus) [µg/mL] | IC50 [3] [nM] | MIC (Bacillus subtilis) [µg/mL] | IC50 [4] [nM] | MIC [5] [µg/mL] | MIC (Micrococcus luteus) [µg/mL]
CC1COc2c(N3CCN(C)CC3)c(F)cc3c(=O)c(C(=O)O)cn1c23 (stereo not given) [OFLOXACIN] | – | – | 0.2 (≈ 0.553 µM) | – | 0.013 (≈ 0.036 µM) | – | 0.2 (≈ 0.553 µM) | 1.6 (≈ 4.43 µM)
C=C(C)[C@H](O)CC[C@@H](COC(C)=O)[C@H]1CC[C@@]2(C)[C@@H]3CC[C@@H](C(=C)C)[C@@]4(CCC(=O)O)C[C@@]34CC[C@]12C | – | – | > 50 | – | 12.5 (≈ 24.3 µM) | – | 25 (≈ 48.6 µM) | 12.5 (≈ 24.3 µM)
C=C(C)[C@@H]1CC[C@@H]2[C@]3(CC[C@]4(C)[C@@H]([C@H](C)C/C=C/C(C)(C)O)CC[C@@]24C)C[C@]13CCC(=O)O | – | – | > 50 | – | 3.1 (≈ 6.79 µM) | – | > 50 | 6.3 (≈ 13.8 µM)
C=C(C)C(=O)CC[C@@H](COC(C)=O)[C@H]1CC[C@@]2(C)[C@@H]3CC[C@@H](C(=C)C)[C@@]4(CCC(=O)O)C[C@@]34CC[C@]12C | – | – | > 50 | – | 25 (≈ 48.8 µM) | – | > 50 | > 50
C=C(C)[C@@H](O)CC[C@@H](COC(C)=O)[C@H]1CC[C@@]2(C)[C@@H]3CC[C@@H](C(=C)C)[C@@]4(CCC(=O)O)C[C@@]34CC[C@]12C | – | – | > 50 | – | 12.5 (≈ 24.3 µM) | – | 25 (≈ 48.6 µM) | 12.5 (≈ 24.3 µM)
C=C(C)[C@@H]1CC[C@@H]2[C@]3(CC[C@]4(C)[C@@H]([C@H]5CC[C@@H](C(C)(C)O)OC5)CC[C@@]24C)C[C@]13CCC(=O)O | – | – | > 50 | – | > 50 | – | > 50 | > 50
C=C(C)[C@@H]1CC[C@@H]2[C@]3(CC[C@]4(C)[C@@H]([C@@H](CCC(=O)O)COC(C)=O)CC[C@@]24C)C[C@]13CCC(=O)O | > 60 | > 60 | – | 1900 | – | – | – | –

Results, then the molecule that gave them:

inhibition [1] [%] | inhibition [2] [%] | MIC (Staphylococcus aureus) [µg/mL] | IC50 [3] [nM] | MIC (Bacillus subtilis) [µg/mL] | IC50 [4] [nM] | MIC [5] [µg/mL] | MIC (Micrococcus luteus) [µg/mL] | Structure (SMILES)
> 60 | > 60 | 25 (≈ 52.9 µM) | 1400 | 6.3 (≈ 13.3 µM) | 990 | 25 (≈ 52.9 µM) | 12.5 (≈ 26.4 µM) | C=C(C)[C@H](O)CC[C@@H](CO)[C@H]1CC[C@@]2(C)[C@@H]3CC[C@@H](C(=C)C)[C@@]4(CCC(=O)O)C[C@@]34CC[C@]12C
– | – | > 50 | – | 50 (≈ 105 µM) | – | > 50 | 50 (≈ 105 µM) | C=C(C)[C@@H]1CC[C@@H]2[C@]3(CC[C@]4(C)[C@@H]([C@H](C)CC[C@H](O)C(C)(C)O)CC[C@@]24C)C[C@]13CCC(=O)O
> 60 | > 60 | 25 (≈ 52.9 µM) | 1900 | 6.3 (≈ 13.3 µM) | 240 | 12.5 (≈ 26.4 µM) | 3.1 (≈ 6.56 µM) | C=C(C)[C@@H]1CC[C@@H]2[C@]3(CC[C@]4(C)[C@@H]([C@H]5CC[C@H](C(C)(C)O)OC5)CC[C@@]24C)C[C@]13CCC(=O)O
> 60 | > 60 | 25 (≈ 48.6 µM) | 2300 | 6.3 (≈ 12.2 µM) | 740 | 12.5 (≈ 24.3 µM) | 6.3 (≈ 12.2 µM) | C=C(C)[C@@H]1CC[C@@H]2[C@]3(CC[C@]4(C)[C@@H]([C@@H](C/C=C/C(C)(C)O)COC(C)=O)CC[C@@]24C)C[C@]13CCC(=O)O
